Calls of active or inactive are those of the source. The rule behind the calls is not given here.
Assays:
OVCAR-3 = test: Cytotoxicity against human OVCAR3 cells after 72 hrs by CellTiter 96 Aqueous One Solution reagent based assay; format: functional, cell-based; conditions: OVCAR-3, 72 h
MDA-MB-435 = test: Cytotoxicity against human MDA-MB-435 cells after 72 hrs by CellTiter 96 Aqueous One Solution reagent based assay; format: functional, cell-based; conditions: MDA-MB-435, 72 h
HT-29 = test: Cytotoxicity against human HT-29 cells after 72 hrs by CellTiter 96 Aqueous One Solution reagent based assay; format: functional, cell-based; conditions: HT-29, 72 h
MDA-MB-231 = test: Cytotoxicity against human MDA-MB-231 cells after 72 hrs by CellTiter 96 Aqueous One Solution reagent based assay; format: functional, cell-based; conditions: MDA-MB-231, 72 h
[1] = Inhibition of porcine cortex Na+/K+-ATPase using ATP as substrate after 15 mins by ADP-Glo Reagent based method; parameters: species or system Sus scrofa
How it was run: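 Enzyme from porcine cerebral cortex in assay buffer, preincubated with compound in DMSO or DMSO alone; ATP added, 15 min reaction. ADP formed was quantified luminescently: 40 min with ADP-Glo reagent, then 60 min with detection reagent (luciferin/luciferase). Concentration-response over a range of concentrations; IC50 derived; triplicate, three independent experiments.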

NCI-H1299 = test: Inhibition of glucose transporter in human NCI-H1299 cells assessed as reduction in [3H]2-deoxy-D-glucose uptake at 30 uM preincubated for 15 mins followed by [3H]2-deoxy-D-glucose addition and measured after 40 mins by liquid scintillation counting method; format: cell-based
How it was run: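 H1299 NSCLC cells (maintained in DMEM, 25 mM glucose, 10% FBS) serum-starved 1.5 h in FBS-free DMEM, then 30 min in glucose-free KRP buffer. Compound at 30 μM final, 15 min; uptake started with 37 MBq/L 2-deoxy-D-[3H]glucose plus 1 mM glucose (final), 40 min. Stopped with PBS, lysate radioactivity counted. Vehicle negative control, WZB117 positive control; n = 3, Student's t-test versus vehicle.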

**Q.** Which IC50 (OVCAR-3) does the source give for `CC(=O)O[C@H]1[C@@H](OC(C)=O)C[C@H](O[C@H]2[C@@H](OC(C)=O)C[C@H](O[C@H]3[C@@H](OC(C)=O)C[C@H](O[C@H]4CC[C@@]5(C)[C@H](CC[C@@H]6[C@@H]5C[C@@H](OC(C)=O)[C@]5(C)[C@@H](C7=CC(=O)OC7)CC[C@]65O)C4)O[C@@H]3C)O[C@@H]2C)O[C@@H]1C` here?
**A.** The IC50 was 8.2 µM.

**Q.** What about the IC50 (MDA-MB-435) of the same molecule?
**A.** The IC50 was greater than 10 µM.

**Q.** What about the IC50 (HT-29) of the same molecule?
**A.** Its IC50 is greater than 10 µM.

**Q.** And the IC50 (MDA-MB-231)?
**A.** Its IC50 is greater than 10 µM.

**Q.** With `C[C@]12CC[C@H](O)C[C@H]1CC[C@@H]1[C@@H]2C[C@@H](O)[C@]2(C)[C@@H](C3=CC(=O)OC3)CC[C@]12O` [DIGOXIGENIN] as the molecule, how does the IC50 (OVCAR-3) read?
**A.** The IC50 was 2.4 µM.

**Q.** What about the IC50 (MDA-MB-435) of the same molecule?
**A.** The IC50 was 0.9 µM.

**Q.** What about the IC50 (HT-29) of the same molecule?
**A.** Its IC50 is 3.6 µM.

**Q.** And the IC50 (MDA-MB-231)?
**A.** The IC50 was 3.2 µM.

**Q.** For `C[C@H]1O[C@@H](O[C@H]2[C@@H](O)C[C@H](O[C@H]3[C@@H](O)C[C@H](O[C@H]4CC[C@@]5(C)[C@H](CC[C@@H]6[C@@H]5C[C@@H](O)[C@]5(C)[C@@H](C7=CC(=O)OC7)CC[C@]65O)C4)O[C@@H]3C)O[C@@H]2C)C[C@H](O)[C@@H]1O` [DIGOXIN], which IC50 [1] is on record?
**A.** The IC50 was 0.23 µM.

**Q.** What about the IC50 (MDA-MB-435) of the same molecule?
**A.** Its IC50 is 0.17 µM.

**Q.** And the IC50 (HT-29)?
**A.** Its IC50 is 0.28 µM.

**Q.** And the Activity (NCI-H1299)?
**A.** The Activity was “inactive”.

**Q.** What about the IC50 (MDA-MB-231) of the same molecule?
**A.** Its IC50 is 0.31 µM.

**Q.** With `C[C@]12[C@H](O)CC3=C(CC[C@@H]4C[C@@H](O)CC[C@]34C)[C@H]1CC[C@@H]2C1=CC(=O)OC1` as the molecule, how does the IC50 (OVCAR-3) read?
**A.** Its IC50 is greater than 10 µM.

**Q.** And the IC50 (MDA-MB-435)?
**A.** The IC50 was greater than 10 µM.

**Q.** What about the IC50 (HT-29) of the same molecule?
**A.** The IC50 was greater than 10 µM.

**Q.** What about the IC50 (MDA-MB-231) of the same molecule?
**A.** Its IC50 is greater than 10 µM.

**Q.** Which IC50 [1] does the source give for `C[C@H]1O[C@@H](O[C@H]2[C@@H](O)C[C@H](O[C@H]3[C@@H](O)C[C@H](O[C@H]4CC[C@@]5(C)[C@H](CC[C@@H]6[C@@H]5C[C@@H](O)[C@]5(C)[C@H]([C@@H]7CC(=O)O[C@@H]7O)CC[C@]65O)C4)O[C@@H]3C)O[C@@H]2C)C[C@H](O)[C@@H]1O` here?
**A.** Its IC50 is 160 µM.

**Q.** And the IC50 (OVCAR-3)?
**A.** Its IC50 is greater than 10 µM.

**Q.** What about the IC50 (MDA-MB-435) of the same molecule?
**A.** The IC50 was greater than 10 µM.

**Q.** And the IC50 (HT-29)?
**A.** The IC50 was greater than 10 µM.

**Q.** And the IC50 (MDA-MB-231)?
**A.** Its IC50 is greater than 10 µM.

**Q.** For `CC(=O)O[C@H]1[C@@H](OC(C)=O)C[C@H](O[C@H]2[C@@H](O)C[C@H](O[C@H]3[C@@H](O)C[C@H](O[C@H]4CC[C@@]5(C)[C@H](CC[C@@H]6[C@@H]5C[C@@H](OC(C)=O)[C@]5(C)[C@@H](C7=CC(=O)OC7)CC[C@]65O)C4)O[C@@H]3C)O[C@@H]2C)O[C@@H]1C`, which IC50 (OVCAR-3) is on record?
**A.** Its IC50 is 6.2 µM.

**Q.** And the IC50 (MDA-MB-435)?
**A.** Its IC50 is greater than 10 µM.

**Q.** What about the IC50 (HT-29) of the same molecule?
**A.** Its IC50 is greater than 10 µM.

**Q.** What about the IC50 (MDA-MB-231) of the same molecule?
**A.** Its IC50 is greater than 10 µM.

From ChEMBL document CHEMBL4613252 (J Nat Prod, 2020)
